Data on three compounds can be found in ChEMBL document CHEMBL2169771, “Mechanistic aspects of the photodynamic inactivation of Candida albicans induced by cationic porphyrin derivatives” (Eur J Med Chem, 2012).

Molecules are shown by their SMILES. Activity calls are given as the source filed them. The rule behind the calls is not given here.

For test [1], the system named is Candida albicans. The test can be described thus: Antifungal activity against 10^6 CFU/mL Candida albicans PC31 assessed as cell survival at 5 uM preincubated for 30 mins in dark followed by irradiation measured after 30 mins. In kind it is functional.
Test [2] has as its system Candida albicans. Description: Photocytotoxicity against Candida albicans PC31 assessed as release of intracellular DNA and protein at 5 uM preincubated for 30 mins in dark followed by irradiation measured after 30 mins by UV-vis spectroscopic analysis. The class given is functional, organism-based. The essentials: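 PC31 cells (~10^7 CFU/mL in 2 mL PBS) were incubated with 5 µM porphyrin for 30 min in the dark, then irradiated 30 min with visible light (162 J/cm²). After centrifugation at 13,000 rpm for 5 min, supernatants were scanned by UV–visible spectroscopy, with absorbance at 260 nm taken as the release read-out. Freeze–thaw lysis in liquid nitrogen gave the positive control.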

The subject of test [3] is Nucleic Acid. The test can be described thus: Binding affinity to Candida albicans PC31 DNA assessed as genomic DNA cleavage at 5 uM preincubated for 30 mins in dark followed by irradiation measured after 30 mins by agarose gel electrophoresis. In kind it is nucleic-acid assay. In a few lines: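 PC31 cells (~10^7 CFU/mL in PBS) received 5 µM sensitizer for 30 min at 37 °C in the dark, then 30 min visible light (162 J/cm²). Genomic DNA was extracted with a commercial kit immediately after irradiation. It was run on 1% agarose in TBE (pH 8) at 2.9 V/cm for 2 h beside an irradiated control.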

Test [4] relates to Candida albicans. The test can be described thus: Antifungal activity against 10^7 CFU/mL Candida albicans PC31 assessed as cell survival at 5 uM preincubated for 30 mins in dark followed by irradiation measured after 30 mins. The class given is functional. In a few lines: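 C. albicans PC31 grown overnight in Sabouraud broth at 37 °C to stationary phase, then resuspended in 10 mM PBS pH 7.0 at ~10^7 CFU/mL. Incubated with 5 µM porphyrin for 30 min in the dark at 37 °C. Irradiated 30 min with visible light from a 150 W lamp, water-filtered (fluence 162 J/cm²). CFU counted on Sabouraud agar after ~48 h at 37 °C, plated in triplicate. Three separate experiments, mean ± SD.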

Test [5] relates to Nucleic Acid. Description: Binding affinity to calf thymus DNA assessed as reduction in electrophoretic DNA mobility at 20 uM after 1 to 5 hrs irradiation by agarose gel electrophoresis. Particulars: Bos taurus. The class given is nucleic-acid assay. The essentials: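 Calf thymus double-stranded DNA (1.3 × 10^-4 M, in base pairs) mixed with 20 μM sensitizer in TE buffer (10 mM Tris-HCl, 1 mM EDTA, pH 7.6). Irradiated with visible light (90 mW/cm²) at room temperature for 1, 2, 3, 4 or 5 h. Samples then run on 1% agarose gels in TBE buffer (pH 8) at 2.9 V/cm for 2 h. Controls: DNA alone, DNA with sensitizer in dark, irradiated DNA.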

Test [6] concerns Candida albicans. Description: Antifungal activity against 10^7 CFU/mL Candida albicans PC31 preincubated for 30 mins in dark followed by irradiation measured after 30 mins. In kind it is functional, organism-based. Particulars: PC31, light or radiation study. The essentials: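 IC50 was derived from PBS suspensions of PC31 (~10^7 CFU/mL) treated with 0.1–10 µM porphyrin for 30 min in the dark at 37 °C. Cells were then irradiated for 30 min with water-filtered visible light from a 150 W lamp. Survival was counted as CFU on Sabouraud agar after ~48 h at 37 °C.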

Test [7] relates to Candida albicans. The test can be described thus: Photocytotoxicity against Candida albicans PC31 assessed as change in cell morphology at 5 to 10 uM preincubated for 30 mins in dark followed by irradiation measured after 30 mins by transmission electron microscopy. In kind it is functional, organism-based. The essentials:
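PC31 suspensions (~10^7 CFU/mL) were given 5 or 10 µM sensitizer for 30 min in the dark at 37 °C, then irradiated 30 min with visible light (162 J/cm²). Cells were fixed in 4% formaldehyde/2% glutaraldehyde in 0.1 M cacodylate for 2 h, then post-fixed in 1% OsO4. They were acetone-dehydrated, Araldite-embedded, cut at 80–100 nm, stained with uranyl acetate and lead citrate, and imaged by TEM.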

Test [8] relates to Nucleic Acid. Description: Binding affinity to calf thymus DNA by spectrophotometric analysis. The class given is nucleic-acid assay. The note with it: Bos taurus. The essentials: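 Absorbance titration: concentrated calf thymus DNA stock was added to ~2 µM porphyrin in PBS. Apparent KDNA was calculated from the Soret-maximum absorbance change, assuming 1:1 stoichiometry and DNA in large excess, via a double-reciprocal fit (1/ΔA vs 1/[DNA]). Three separate experiments, mean ± SD.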

Test [9] concerns Nucleic Acid. Description: Binding affinity to calf thymus DNA assessed as DNA cleavage at 20 uM after 1 hr irradiation by agarose gel electrophoresis. The class given is nucleic-acid assay. The note with it: Bos taurus. In a few lines:
(§1)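 Calf thymus DNA (1.3 × 10^-4 M, base pairs) was mixed with 20 µM sensitizer in TE buffer (10 mM Tris-HCl, 1 mM EDTA, pH 7.6). Mixtures were irradiated in open tubes with visible light (90 mW/cm²) at room temperature for 1–5 h; dark controls were included. Samples were run on 1% agarose in TBE at 2.9 V/cm for 2 h.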

In test [10] the test system is Nucleic Acid. The test can be described thus: Binding affinity to calf thymus DNA assessed as DNA cleavage at 20 uM after 2 hrs irradiation by agarose gel electrophoresis. In kind it is nucleic-acid assay. The note with it: Bos taurus. In a few lines: as §1
Test [11] relates to Nucleic Acid. The test can be described thus: Binding affinity to calf thymus DNA assessed as DNA cleavage at 20 uM by agarose gel electrophoresis in absence of irradiation. The note with it: Bos taurus. The class given is nucleic-acid assay. In a few lines:
as §1

Test [12] has as its system Nucleic Acid. The test can be described thus: Binding affinity to calf thymus DNA assessed as DNA cleavage at 20 uM after 5 hrs irradiation by agarose gel electrophoresis. The class given is nucleic-acid assay. Particulars: Bos taurus. The essentials: as §1

Turning to `C[n+]1ccc(-c2c3nc(c(-c4cc[n+](C)cc4)c4ccc([nH]4)c(-c4cc[n+](C)cc4)c4ccc([nH]4)c(-c4cc[n+](C)cc4)c4nc2C=C4)C=C3)cc1` [TMPYP4], the log10CFU/ml with Candida albicans [1] came out at 5; with Candida albicans [4], 3.5. Also, the outcome with Candida albicans [2] and in the test with Nucleic Acid [3] was inactive. For the same compound, the result with Nucleic Acid [5] and with Candida albicans [7] was Active. Besides, in the test with Candida albicans [6], the 50% inhibitory concentration (IC50) was 410 nM. Moreover, the Kapp with Nucleic Acid [8] came to 4.4 ×10⁵ /M.
For `C[N+](C)(C)c1ccc(-c2c3nc(c(-c4ccc([N+](C)(C)C)cc4)c4ccc([nH]4)c(-c4ccc([N+](C)(C)C)cc4)c4nc(c(-c5ccc([N+](C)(C)C)cc5)c5ccc2[nH]5)C=C4)C=C3)cc1`, the results for the log10CFU/ml with Candida albicans [1] and in the test with Candida albicans [4] were 5 and 3.5, respectively. The outcome with Candida albicans [2] and in the test on Nucleic Acid [3] was inactive. Further, the Activity in the test with Nucleic Acid [9] is 59.3%; in the test on Nucleic Acid [10], over 90%. Inhibition in the test on Candida albicans [6] was half-maximal at 230 nM (IC50). Besides, the outcome in the test on Candida albicans [7] was Active. The Kapp in the test on Nucleic Acid [8] came to 7.5 ×10⁵ /M.
For the compound `C[N+](C)(C)c1ccc(-c2c3nc(c(-c4ccc([N+](C)(C)C)cc4)c4ccc([nH]4)c(-c4ccc([N+](C)(C)C)cc4)c4nc(c(-c5ccc(C(F)(F)F)cc5)c5ccc2[nH]5)C=C4)C=C3)cc1`, the log10CFU/ml in the test with Candida albicans [1] stood at 5; with Candida albicans [4], 3.5. Also, the outcome in the test with Nucleic Acid [11], in the test with Candida albicans [2] and in the test on Nucleic Acid [3] was inactive. Further, the Activity in the test with Nucleic Acid [12] worked out at 50%; in the test with Nucleic Acid [9], 19.7%. Also, the IC50 with Candida albicans [6] worked out at 160 nM. The outcome in the test with Candida albicans [7] was Active. The compound also gave a Kapp with Nucleic Acid [8] of 6.7 ×10⁵ /M.

One may read the IC50 as the concentration that inhibits the measured activity by half. Higher therefore signals weaker potency in that assay.
